Laboratory results as given in ChEMBL document CHEMBL1817567, “Design of benzimidazole- and benzoxazole-2-thione derivatives as inhibitors of bacterial hyaluronan lyase” (Eur J Med Chem, 2011).
In brackets after ≈: the same amount, converted by molar mass. Activity calls are given as the source filed them. The rule behind the calls is not given here.

Tests used:
[1] = target: T1, Hyaluronidase (Bos taurus) (UniProt Q8SQG8+Q5E985); test: Inhibition of bovine testes hyaluronidase at 80 uM after 30 mins at pH 5 by turbidimetric analysis; assay type: protein assay
[2] = target: T1, Hyaluronidase (Bos taurus); test: Inhibition of bovine testes hyaluronidase at 4200 uM after 30 mins at pH 5 by turbidimetric analysis; assay type: protein assay
[3] = target: T1, Hyaluronidase (Bos taurus); test: Inhibition of bovine testes hyaluronidase at 180 uM after 30 mins at pH 5 by turbidimetric analysis; assay type: protein assay
[4] = target: T1, Hyaluronidase (Bos taurus); test: Inhibition of bovine testes hyaluronidase at 170 uM after 30 mins at pH 5 by turbidimetric analysis; assay type: protein assay
[5] = target: T1, Hyaluronidase (Bos taurus); test: Inhibition of bovine testes hyaluronidase at 400 uM after 30 mins at pH 5 by turbidimetric analysis; assay type: protein assay
[6] = target: T1, Hyaluronidase (Bos taurus); test: Inhibition of bovine testes hyaluronidase at 3800 uM after 30 mins at pH 5 by turbidimetric analysis; assay type: protein assay
[7] = target: T1, Hyaluronidase (Bos taurus); test: Inhibition of bovine testes hyaluronidase at 63 uM after 30 mins at pH 5 by turbidimetric analysis; assay type: protein assay
[8] = target: T1, Hyaluronidase (Bos taurus); test: Inhibition of bovine testes hyaluronidase at 190 uM after 30 mins at pH 5 by turbidimetric analysis; assay type: protein assay
[9] = Inhibition of Streptococcus agalactiae 4755 hyaluronidase at pH 7.4 after 3 hrs by turbidimetric analysis
Summary of the method: (§1)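 Same turbidimetric hyaluronan-lyase assay at pH 7.4 (citrate–phosphate/NaCl): SagHyal4755 2.9 ng, hyaluronan (2 mg/ml stock), BSA, 3.8% DMSO final, 3 h at 37 °C. CTAB (2.5%, in 0.5 M NaOH) precipitation, 20 min at 25 °C, A600. Activity scaled between no-inhibitor and no-enzyme samples.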

[10] = Aqueous solubility of the compound in water; assay type: physicochemical
Summary of the method: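 Turbidity at 600 nm of test compound in DMSO added to citrate–phosphate buffer (pH 5 and pH 7.4), water and BSA (0.2 mg/ml stock), at various concentrations, read against a water reference. Enzyme testing used only concentrations showing no turbidity.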

[11] = target: T1, Hyaluronidase (Bos taurus); test: Inhibition of bovine testes hyaluronidase at 2000 uM after 30 mins at pH 5 by turbidimetric analysis; assay type: protein assay
[12] = target: T1, Hyaluronidase (Bos taurus); test: Inhibition of bovine testes hyaluronidase at 150 uM after 30 mins at pH 5 by turbidimetric analysis; assay type: protein assay
[13] = target: T1, Hyaluronidase (Bos taurus); test: Inhibition of bovine testes hyaluronidase at 130 uM after 30 mins at pH 5 by turbidimetric analysis; assay type: protein assay
[14] = tested on: Streptococcus agalactiae; test: Inhibition of Streptococcus agalactiae 4755 hyaluronidase at 2000 uM after 30 mins at pH 5.0 by turbidimetric analysis
Summary of the method: (§2)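 SagHyal4755 (2.9 ng) with BSA and hyaluronan (2 mg/ml stock) in citrate–phosphate/NaCl buffer pH 5.0, 3.8% DMSO final, 30 min at 37 °C. Stopped by alkaline 2.5% CTAB, then 20 min at 25 °C. Residual-substrate turbidity read at 600 nm; no-inhibitor sample = 100%, no-enzyme sample = 0% activity. Enzyme-free compound controls were run.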

[15] = target: T1, Hyaluronidase (Bos taurus); test: Inhibition of bovine testes hyaluronidase at 460 uM after 30 mins at pH 5 by turbidimetric analysis; assay type: protein assay
[16] = target: T1, Hyaluronidase (Bos taurus); test: Inhibition of bovine testes hyaluronidase at 380 uM after 30 mins at pH 5 by turbidimetric analysis; assay type: protein assay
[17] = target: T1, Hyaluronidase (Bos taurus); test: Inhibition of bovine testes hyaluronidase at 200 uM after 30 mins at pH 5 by turbidimetric analysis; assay type: protein assay
[18] = target: T1, Hyaluronidase (Bos taurus); test: Inhibition of bovine testes hyaluronidase at 100 uM after 30 mins at pH 5 by turbidimetric analysis; assay type: protein assay
[19] = target: T1, Hyaluronidase (Bos taurus); test: Inhibition of bovine testes hyaluronidase at 49 uM after 30 mins at pH 5 by turbidimetric analysis; assay type: protein assay
[20] = tested on: Streptococcus agalactiae; test: Inhibition of Streptococcus agalactiae 4755 hyaluronidase at 130 uM after 30 mins at pH 5.0 by turbidimetric analysis; summary of the method: as §2
[21] = tested on: Streptococcus agalactiae; test: Inhibition of Streptococcus agalactiae 4755 hyaluronidase at 400 uM after 30 mins at pH 5.0 by turbidimetric analysis; summary of the method: as §2
[22] = tested on: Streptococcus agalactiae; test: Inhibition of Streptococcus agalactiae 4755 hyaluronidase at 1000 uM after 3 hrs at pH 7.4 by turbidimetric analysis; summary of the method: as §1
[23] = tested on: Streptococcus agalactiae; test: Inhibition of Streptococcus agalactiae 4755 hyaluronidase at 300 uM after 3 hrs at pH 7.4 by turbidimetric analysis; summary of the method: as §1
[24] = tested on: Streptococcus agalactiae; test: Inhibition of Streptococcus agalactiae 4755 hyaluronidase at 150 uM after 30 mins at pH 5.0 by turbidimetric analysis; summary of the method: as §2
[25] = tested on: Streptococcus agalactiae; test: Inhibition of Streptococcus agalactiae 4755 hyaluronidase at 200 uM after 3 hrs at pH 7.4 by turbidimetric analysis; summary of the method: as §1
[26] = tested on: Streptococcus agalactiae; test: Inhibition of Streptococcus agalactiae 4755 hyaluronidase at 80 uM after 30 mins at pH 5.0 by turbidimetric analysis; summary of the method: as §2
[27] = Inhibition of Streptococcus agalactiae hyaluronidase
[28] = tested on: Streptococcus agalactiae; test: Inhibition of Streptococcus agalactiae 4755 hyaluronidase at 63 uM after 30 mins at pH 5.0 by turbidimetric analysis; summary of the method: as §2
[29] = tested on: Streptococcus agalactiae; test: Inhibition of Streptococcus agalactiae 4755 hyaluronidase at 2000 uM after 3 hrs at pH 7.4 by turbidimetric analysis; summary of the method: as §1
[30] = Inhibition of Streptococcus agalactiae 4755 hyaluronidase at pH 5.0 after 30 mins by turbidimetric analysis; summary of the method: as §2
[31] = Inhibition of Streptococcus agalactiae 4755 hyaluronidase at pH 7.4; summary of the method: as §1
[32] = Inhibition of Streptococcus agalactiae 4755 hyaluronidase at pH 5.0; summary of the method: as §2
[33] = tested on: Streptococcus agalactiae; test: Inhibition of Streptococcus agalactiae 4755 hyaluronidase at 4200 uM after 3 hrs at pH 7.4 by turbidimetric analysis; summary of the method: as §1
[34] = tested on: Streptococcus agalactiae; test: Inhibition of Streptococcus agalactiae 4755 hyaluronidase at 4200 uM after 30 mins at pH 5.0 by turbidimetric analysis; summary of the method: as §2
[35] = Inhibition of Streptococcus agalactiae 4755 hyaluronidase after 30 mins by turbidimetric analysis; summary of the method: as §2

T1 sequence (Q5E985 whole entry, looked up): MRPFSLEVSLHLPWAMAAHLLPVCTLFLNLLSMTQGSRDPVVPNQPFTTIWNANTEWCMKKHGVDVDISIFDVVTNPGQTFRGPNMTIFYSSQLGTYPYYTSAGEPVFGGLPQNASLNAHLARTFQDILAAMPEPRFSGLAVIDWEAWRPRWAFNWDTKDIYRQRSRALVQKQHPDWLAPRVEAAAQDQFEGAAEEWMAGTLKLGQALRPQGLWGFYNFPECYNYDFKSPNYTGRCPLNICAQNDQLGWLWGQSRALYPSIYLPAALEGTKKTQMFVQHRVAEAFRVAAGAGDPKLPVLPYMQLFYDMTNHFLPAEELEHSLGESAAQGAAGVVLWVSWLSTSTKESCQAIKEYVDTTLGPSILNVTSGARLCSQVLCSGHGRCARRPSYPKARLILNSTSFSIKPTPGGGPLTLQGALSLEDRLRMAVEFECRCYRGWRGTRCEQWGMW
T1 sequence (Q8SQG8 whole entry, looked up): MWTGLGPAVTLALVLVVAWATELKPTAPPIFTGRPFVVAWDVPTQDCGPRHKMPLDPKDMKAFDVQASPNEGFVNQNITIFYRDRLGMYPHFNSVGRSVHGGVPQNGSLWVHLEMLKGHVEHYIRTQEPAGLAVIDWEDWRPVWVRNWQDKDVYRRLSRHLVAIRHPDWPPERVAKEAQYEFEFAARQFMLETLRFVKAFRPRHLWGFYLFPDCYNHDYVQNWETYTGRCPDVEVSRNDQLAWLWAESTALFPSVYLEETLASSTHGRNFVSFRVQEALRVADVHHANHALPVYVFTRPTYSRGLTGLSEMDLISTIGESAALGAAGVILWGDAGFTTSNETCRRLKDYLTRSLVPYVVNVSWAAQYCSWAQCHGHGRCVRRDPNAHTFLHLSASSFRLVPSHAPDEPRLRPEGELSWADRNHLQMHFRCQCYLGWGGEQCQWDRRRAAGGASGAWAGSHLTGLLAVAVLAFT

SMILES | inhibition [1] | inhibition [2] | inhibition [3] | inhibition [4] | inhibition [5] | inhibition [6] | inhibition [7] | inhibition [8] | IC50 [9] [µM] | solubility [10] [µM] | inhibition [11] | inhibition [12] | inhibition [13] | inhibition [15] | inhibition [16] | inhibition [17] | inhibition [18] | inhibition [19] | also measured
CC(=O)n1c(=O)oc2ccccc21 | inactive | inactive | inactive | inactive | inactive | inactive | inactive | inactive | 1470 | 2000 (≈ 354 µg/mL) | inactive | inactive | inactive | inactive | inactive | inactive | inactive | inactive | inhibition [14]: inactive
CCCCCC(=O)n1c(=S)oc2ccccc21 | inactive | inactive | inactive | inactive | inactive | inactive | inactive | inactive | 29 | 130 (≈ 32.4 µg/mL) | inactive | inactive | inactive | inactive | inactive | inactive | inactive | inactive | inhibition [20]: 51%
CCn1c(=S)oc2ccccc21 | inactive | inactive | inactive | inactive | inactive | inactive | inactive | inactive |  | 400 (≈ 71.7 µg/mL) | inactive | inactive | inactive | inactive | inactive | inactive | inactive | inactive | inhibition [21]: 46%; inhibition [22]: 17%
CCCCCC(=O)n1c(=O)oc2ccccc21 | inactive | inactive | inactive | inactive | inactive | inactive | inactive | inactive |  | 150 (≈ 35 µg/mL) | inactive | inactive | inactive | inactive | inactive | inactive | inactive | inactive | inhibition [23]: inactive; inhibition [24]: inactive
O=C(/C=C/c1ccccc1)n1c(=S)oc2ccccc21 | inactive | inactive | inactive | inactive | inactive | inactive | inactive | inactive |  | 80 (≈ 22.5 µg/mL) | inactive | inactive | inactive | inactive | inactive | inactive | inactive | inactive | inhibition [25]: 36%; inhibition [26]: 9%
CC1(C)[C@@H](O)CC[C@]2(C)[C@H]3C(=O)C=C4[C@@H]5C[C@@](C)(C(=O)O)CC[C@]5(C)CC[C@@]4(C)[C@]3(C)CC[C@@H]12 [ENOXOLONE] |  |  |  |  |  |  |  |  |  |  |  |  |  |  |  |  |  |  | IC50 [27]: 60 µM
CCCCCCCCCCCCCCCC(=O)n1c(=S)oc2ccccc21 | inactive | inactive | inactive | inactive | inactive | inactive | inactive | inactive | 17 | 63 (≈ 24.5 µg/mL) | inactive | inactive | inactive | inactive | inactive | inactive | inactive | inactive | inhibition [28]: 23%
COC(=O)c1ccc2oc(=S)[nH]c2c1 | inactive | inactive | inactive | inactive | inactive | inactive | inactive | inactive |  |  | inactive | inactive | inactive | inactive | inactive | inactive | inactive | inactive | inhibition [29]: 27%; IC50 [30]: 1300 µM
CCCCCCCCCCn1c(-c2ccc(OS(N)(=O)=O)cc2)cc2ccc(OS(N)(=O)=O)cc21 | inactive | inactive | inactive | inactive | inactive | inactive | inactive | inactive | 16 |  | inactive | inactive | inactive | inactive | inactive | inactive | inactive | inactive | IC50 [31]: 16 µM; IC50 [30]: 11 µM; IC50 [32]: 11 µM
CCn1c(S)nc2ccccc21 | inactive | inactive | inactive | inactive | inactive | inactive | inactive | inactive |  | 4200 (≈ 749 µg/mL) | inactive | inactive | inactive | inactive | inactive | inactive | inactive | inactive | inhibition [33]: 28%; inhibition [34]: 19%
CCCCCCCCCCCCCCCC(=O)OC[C@H](O)[C@H]1OC(=O)C(O)=C1O [ASCORBYL PALMITATE] | inactive | inactive | inactive | inactive | inactive | inactive | inactive | inactive |  |  | inactive | inactive | inactive | inactive | inactive | inactive | inactive | inactive | IC50 [30]: 4.2 µM; IC50 [35]: 4.2 µM
